Columns and labels:
Assay type in all cases: functional
Plasmodium yoelii [1] = experiment: Antimalarial activity against chloroquine, mefloquine and halofantrine-resistant Plasmodium yoelii infected in Swiss mouse assessed as suppression of parasitemia at 24 mg/kg, po for 4 days by microscopic analysis relative to control
How it was run: (§1)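 Swiss mice of either sex infected ip on day 0 with 1 × 10⁶ parasitized RBCs of multidrug-resistant P. yoelii nigeriensis, five per dose. Oral dosing in groundnut oil (0.1 mL) once daily days 0–3. Parasitemia read by microscopy on day 4. % suppression = [(C − T)/C] × 100 against untreated controls; 100% means no parasites in 50 oil-immersion fields.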

Plasmodium yoelii [2] = experiment: Antimalarial activity against chloroquine, mefloquine and halofantrine-resistant Plasmodium yoelii infected in Swiss mouse assessed as mouse survival at 24 mg/kg, po for 4 days measured on day 28 relative to control
How it was run: (§2)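 P. yoelii nigeriensis (chloroquine-, mefloquine-, halofantrine-resistant) given ip as 1 × 10⁶ parasitized RBCs on day 0 to Swiss mice of either sex, five per dose. Compound in groundnut oil, 0.1 mL, given orally once daily days 0–3. Blood smears checked through day 28. Mice surviving beyond day 28 counted as protected, reported as % of five. β-Arteether as positive control.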

Plasmodium yoelii [3] = experiment: Antimalarial activity against chloroquine, mefloquine and halofantrine-resistant Plasmodium yoelii infected in Swiss mouse assessed as suppression of parasitemia at 12 mg/kg, po for 4 days by microscopic analysis relative to control; how it was run: as §1
Plasmodium yoelii [4] = experiment: Antimalarial activity against chloroquine, mefloquine and halofantrine-resistant Plasmodium yoelii infected in Swiss mouse assessed as mouse survival at 12 mg/kg, po for 4 days measured on day 28 relative to control; how it was run: as §2
Plasmodium yoelii [5] = experiment: Antimalarial activity against chloroquine, mefloquine and halofantrine-resistant Plasmodium yoelii infected in Swiss mouse assessed as mouse survival at 6 mg/kg, po for 4 days measured on day 28 relative to control; how it was run: as §2
Plasmodium yoelii [6] = experiment: Antimalarial activity against chloroquine, mefloquine and halofantrine-resistant Plasmodium yoelii infected in Swiss mouse assessed as suppression of parasitemia at 6 mg/kg, po for 4 days by microscopic analysis relative to control; how it was run: as §1
Plasmodium yoelii [7] = experiment: Ratio of compound to beta-arteether for antimalarial activity against chloroquine, mefloquine and halofantrine-resistant Plasmodium yoelii infected in Swiss mouse assessed as mouse survival
Plasmodium yoelii [8] = experiment: Antimalarial activity against chloroquine, mefloquine and halofantrine-resistant Plasmodium yoelii infected in Swiss mouse assessed as suppression of parasitemia at 48 mg/kg, po for 4 days by microscopic analysis relative to control; how it was run: as §1
Plasmodium yoelii [9] = experiment: Antimalarial activity against chloroquine, mefloquine and halofantrine-resistant Plasmodium yoelii infected in Swiss mouse assessed as mouse survival at 48 mg/kg, po for 4 days measured on day 28 relative to control; how it was run: as §2

Structure (SMILES): C[C@@H]1CC[C@H]2[C@@H](C)C(=O)N(N)[C@@H]3O[C@@]4(C)CC[C@@H]1[C@@]23OO4
- Activity (Plasmodium yoelii [1]): 100%
- Activity (Plasmodium yoelii [2]): 40%

Structure (SMILES): C[C@@H]1CC[C@H]2[C@@H](C)C(=O)N(O)[C@@H]3O[C@@]4(C)CC[C@@H]1[C@@]23OO4
- Activity (Plasmodium yoelii [1]): 54%
- Activity (Plasmodium yoelii [2]): 0%

Structure (SMILES): C[C@@H]1CC[C@H]2[C@@H](C)C(=O)N(NC(=O)c3ccccc3)[C@@H]3O[C@@]4(C)CC[C@@H]1[C@@]23OO4
- Activity (Plasmodium yoelii [1]): 100%
- Activity (Plasmodium yoelii [3]): 62%
- Activity (Plasmodium yoelii [4]): 0%
- Activity (Plasmodium yoelii [2]): 100%

Structure (SMILES): C[C@@H]1CC[C@H]2[C@@H](C)C(=O)N(NC(=O)c3ccc(Br)cc3)[C@@H]3O[C@@]4(C)CC[C@@H]1[C@@]23OO4
- Activity (Plasmodium yoelii [1]): 100%
- Activity (Plasmodium yoelii [3]): 100%
- Activity (Plasmodium yoelii [4]): 0%
- Activity (Plasmodium yoelii [2]): 100%

Structure (SMILES): C[C@@H]1CC[C@H]2[C@@H](C)C(=O)N(NC(=O)c3ccc(C(F)(F)F)cc3)[C@@H]3O[C@@]4(C)CC[C@@H]1[C@@]23OO4
- Activity (Plasmodium yoelii [1]): 100%
- Activity (Plasmodium yoelii [3]): 100%
- Activity (Plasmodium yoelii [4]): 20%
- Activity (Plasmodium yoelii [2]): 100%

Structure (SMILES): C[C@@H]1CC[C@H]2[C@@H](C)C(=O)N(NC(=O)C34CC5CC(CC(C5)C3)C4)[C@@H]3O[C@@]4(C)CC[C@@H]1[C@@]23OO4
- Activity (Plasmodium yoelii [1]): 100%
- Activity (Plasmodium yoelii [2]): 60%

Structure (SMILES): C[C@@H]1CC[C@H]2[C@@H](C)C(=O)N(NC(=O)C3c4ccccc4-c4ccccc43)[C@@H]3O[C@@]4(C)CC[C@@H]1[C@@]23OO4
- Activity (Plasmodium yoelii [1]): 100%
- Activity (Plasmodium yoelii [2]): 60%

Structure (SMILES): C[C@@H]1CC[C@H]2[C@@H](C)C(=O)N(NC(=O)c3ccc(-c4ccccc4)cc3)[C@@H]3O[C@@]4(C)CC[C@@H]1[C@@]23OO4
- Activity (Plasmodium yoelii [1]): 100%
- Activity (Plasmodium yoelii [3]): 100%
- Activity (Plasmodium yoelii [5]): 0%
- Activity (Plasmodium yoelii [4]): 100%
- Activity (Plasmodium yoelii [2]): 100%
- Activity (Plasmodium yoelii [6]): 94%
- Ratio (Plasmodium yoelii [7]): 4

Structure (SMILES): C[C@@H]1CC[C@H]2[C@@H](C)C(=O)N(NC(=O)CC34CC5CC(CC(C5)C3)C4)[C@@H]3O[C@@]4(C)CC[C@@H]1[C@@]23OO4
- Activity (Plasmodium yoelii [1]): 100%
- Activity (Plasmodium yoelii [2]): 60%

Structure (SMILES): C[C@@H]1CC[C@H]2[C@@H](C)C(=O)N(/N=C/c3ccccc3)[C@@H]3O[C@@]4(C)CC[C@@H]1[C@@]23OO4
- Activity (Plasmodium yoelii [1]): 100%
- Activity (Plasmodium yoelii [2]): 40%

Structure (SMILES): Cc1ccc(/C=N/N2C(=O)[C@H](C)[C@@H]3CC[C@@H](C)[C@@H]4CC[C@@]5(C)OO[C@]43[C@H]2O5)cc1
- Activity (Plasmodium yoelii [1]): 100%
- Activity (Plasmodium yoelii [3]): 100%
- Activity (Plasmodium yoelii [5]): 0%
- Activity (Plasmodium yoelii [4]): 100%
- Activity (Plasmodium yoelii [2]): 100%
- Activity (Plasmodium yoelii [6]): 66%
- Ratio (Plasmodium yoelii [7]): 4

Structure (SMILES): C[C@@H]1CC[C@H]2[C@@H](C)C(=O)N(/N=C/c3ccc(Cl)cc3)[C@@H]3O[C@@]4(C)CC[C@@H]1[C@@]23OO4
- Activity (Plasmodium yoelii [1]): 100%
- Activity (Plasmodium yoelii [2]): 20%

Structure (SMILES): C[C@@H]1CC[C@H]2[C@@H](C)C(=O)N(/N=C/c3ccc(F)cc3)[C@@H]3O[C@@]4(C)CC[C@@H]1[C@@]23OO4
- Activity (Plasmodium yoelii [1]): 100%
- Activity (Plasmodium yoelii [2]): 40%

Structure (SMILES): C[C@@H]1CC[C@H]2[C@@H](C)C(=O)N(/N=C/c3ccc(C(F)(F)F)cc3)[C@@H]3O[C@@]4(C)CC[C@@H]1[C@@]23OO4
- Activity (Plasmodium yoelii [1]): 100%
- Activity (Plasmodium yoelii [3]): 100%
- Activity (Plasmodium yoelii [5]): 0%
- Activity (Plasmodium yoelii [4]): 100%
- Activity (Plasmodium yoelii [2]): 100%
- Activity (Plasmodium yoelii [6]): 99%
- Ratio (Plasmodium yoelii [7]): 4

Structure (SMILES): C[C@@H]1CC[C@H]2[C@@H](C)C(=O)N(/N=C/c3ccc(-c4ccccc4)cc3)[C@@H]3O[C@@]4(C)CC[C@@H]1[C@@]23OO4
- Activity (Plasmodium yoelii [1]): 100%
- Activity (Plasmodium yoelii [3]): 100%
- Activity (Plasmodium yoelii [5]): 80%
- Activity (Plasmodium yoelii [4]): 100%
- Activity (Plasmodium yoelii [2]): 100%
- Activity (Plasmodium yoelii [6]): 100%
- Ratio (Plasmodium yoelii [7]): 4

Structure (SMILES): C[C@@H]1CC[C@H]2[C@@H](C)C(=O)N(/N=C/c3ccc4c(c3)Cc3ccccc3-4)[C@@H]3O[C@@]4(C)CC[C@@H]1[C@@]23OO4
- Activity (Plasmodium yoelii [1]): 100%
- Activity (Plasmodium yoelii [3]): 100%
- Activity (Plasmodium yoelii [5]): 0%
- Activity (Plasmodium yoelii [4]): 100%
- Activity (Plasmodium yoelii [2]): 100%
- Activity (Plasmodium yoelii [6]): 66%
- Ratio (Plasmodium yoelii [7]): 4

Structure (SMILES): C[C@@H]1CC[C@H]2[C@@H](C)C(=O)N(NCc3ccccc3)[C@@H]3O[C@@]4(C)CC[C@@H]1[C@@]23OO4
- Activity (Plasmodium yoelii [1]): 100%
- Activity (Plasmodium yoelii [3]): 100%
- Activity (Plasmodium yoelii [4]): 0%
- Activity (Plasmodium yoelii [2]): 100%

Structure (SMILES): Cc1ccc(CNN2C(=O)[C@H](C)[C@@H]3CC[C@@H](C)[C@@H]4CC[C@@]5(C)OO[C@]43[C@H]2O5)cc1
- Activity (Plasmodium yoelii [1]): 100%
- Activity (Plasmodium yoelii [3]): 74%
- Activity (Plasmodium yoelii [4]): 0%
- Activity (Plasmodium yoelii [2]): 60%

Structure (SMILES): C[C@@H]1CC[C@H]2[C@@H](C)C(=O)N(NCc3ccc(Cl)cc3)[C@@H]3O[C@@]4(C)CC[C@@H]1[C@@]23OO4
- Activity (Plasmodium yoelii [1]): 100%
- Activity (Plasmodium yoelii [3]): 100%
- Activity (Plasmodium yoelii [4]): 80%
- Activity (Plasmodium yoelii [2]): 100%

Structure (SMILES): C[C@@H]1CC[C@H]2[C@@H](C)C(=O)N(NCc3ccc(F)cc3)[C@@H]3O[C@@]4(C)CC[C@@H]1[C@@]23OO4
- Activity (Plasmodium yoelii [1]): 100%
- Activity (Plasmodium yoelii [3]): 100%
- Activity (Plasmodium yoelii [4]): 20%
- Activity (Plasmodium yoelii [2]): 100%

Structure (SMILES): C[C@@H]1CC[C@H]2[C@@H](C)C(=O)N(NCc3ccc(C(F)(F)F)cc3)[C@@H]3O[C@@]4(C)CC[C@@H]1[C@@]23OO4
- Activity (Plasmodium yoelii [1]): 100%
- Activity (Plasmodium yoelii [3]): 100%
- Activity (Plasmodium yoelii [4]): 20%
- Activity (Plasmodium yoelii [2]): 100%

Structure (SMILES): C[C@@H]1CC[C@H]2[C@@H](C)C(=O)N(NCc3ccc(-c4ccccc4)cc3)[C@@H]3O[C@@]4(C)CC[C@@H]1[C@@]23OO4
- Activity (Plasmodium yoelii [1]): 100%
- Activity (Plasmodium yoelii [3]): 100%
- Activity (Plasmodium yoelii [5]): 20%
- Activity (Plasmodium yoelii [4]): 100%
- Activity (Plasmodium yoelii [2]): 100%
- Activity (Plasmodium yoelii [6]): 100%
- Ratio (Plasmodium yoelii [7]): 4

Structure (SMILES): C[C@@H]1CC[C@H]2[C@@H](C)C(=O)N(NCc3ccc4c(c3)Cc3ccccc3-4)[C@@H]3O[C@@]4(C)CC[C@@H]1[C@@]23OO4
- Activity (Plasmodium yoelii [1]): 100%
- Activity (Plasmodium yoelii [3]): 100%
- Activity (Plasmodium yoelii [4]): 40%
- Activity (Plasmodium yoelii [2]): 100%

Structure (SMILES): C[C@@H]1CC[C@H]2[C@@H](C)C(=O)N(OCc3ccccc3)[C@@H]3O[C@@]4(C)CC[C@@H]1[C@@]23OO4
- Activity (Plasmodium yoelii [1]): 100%
- Activity (Plasmodium yoelii [3]): 100%
- Activity (Plasmodium yoelii [4]): 80%
- Activity (Plasmodium yoelii [2]): 100%

Structure (SMILES): C[C@@H]1CC[C@H]2[C@@H](C)C(=O)N(OCc3ccccc3F)[C@@H]3O[C@@]4(C)CC[C@@H]1[C@@]23OO4
- Activity (Plasmodium yoelii [1]): 100%
- Activity (Plasmodium yoelii [3]): 89%
- Activity (Plasmodium yoelii [4]): 0%
- Activity (Plasmodium yoelii [2]): 100%

Structure (SMILES): C[C@@H]1CC[C@H]2[C@@H](C)C(=O)N(OCc3ccc(-c4ccccc4)cc3)[C@@H]3O[C@@]4(C)CC[C@@H]1[C@@]23OO4
- Activity (Plasmodium yoelii [1]): 100%
- Activity (Plasmodium yoelii [3]): 100%
- Activity (Plasmodium yoelii [4]): 60%
- Activity (Plasmodium yoelii [2]): 100%

Structure (SMILES): CCO[C@H]1O[C@@H]2O[C@@]3(C)CC[C@H]4[C@H](C)CC[C@@H]([C@H]1C)[C@@]24OO3 [ARTEMOTIL]
- Activity (Plasmodium yoelii [8]): 100%
- Activity (Plasmodium yoelii [1]): 100%
- Activity (Plasmodium yoelii [9]): 100%
- Activity (Plasmodium yoelii [2]): 20%
